# Assay results: ChEMBL document CHEMBL2163323, “Characterization and solubilization of pyrrole-imidazole polyamide aggregates” (J Med Chem, 2012); call rule not given here
# Tests used:
# [1] = Solubility of the compound in 0.1 % DMSO/PBS solution assessed as radius of the aggregate particle at 1 uM measured over 10 mins by dynamic light scattering method; assay type: physicochemical; conditions: buffer
# Procedure, shortened: (§1)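 DMSO stocks (1, 4, 10 mM) were centrifuged, then diluted 1000× into PBS (final 0.1% DMSO). Dynamic light scattering used a 659 nm laser at a 90° angle and 25 °C, with 10–15 s acquisitions over 10 min. Radius came from a cumulant fit of averaged autocorrelation functions at the lowest concentration giving 3× buffer signal. Values are SD of ≥3 independent measurements.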
# A549 [2] = test: Drug uptake in human A549 cells incubated with mouse plasma isolated 1.5 hr post administration with compound measured after 16 hrs by confocal microscopy; assay type: ADME, cell-based
# Procedure, shortened: (§2)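 A549 cells were seeded at 100k cells/mL in F-12K/10% FBS and allowed to adhere for 18 h at 37 °C in 5% CO2. Medium was replaced with 200 μL fresh medium plus 20 μL plasma. The plasma came from mice given 120 nmol IP in 20% DMSO/80 mM HpβCD/PBS. After 16 h, live cells were imaged by confocal microscopy (63× oil objective, fluorescein filters).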
# [3] = Solubility of the compound in 20 % DMSO/PBS; assay type: physicochemical; conditions: buffer
# A549 [4] = test: Drug uptake in human A549 cells incubated with mouse plasma isolated 4.5 hr post administration with compound measured after 16 hrs by confocal microscopy; assay type: ADME, cell-based; procedure, shortened: as §2
# [5] = Solubility of the compound in 0.1 % DMSO/PBS solution at 4 uM after 2 hrs by HPLC analysis; assay type: physicochemical; conditions: buffer
# Procedure, shortened: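 A 4 mM DMSO stock was diluted 1000× into PBS, vortexed, sonicated 20 min at 25 °C and equilibrated 2 h at room temperature. After centrifugation for 20 min, the supernatant was analysed by HPLC at 310 nm against a standard curve. Maximum concentration was estimated from quantitation of the stock in 0.1% DMSO/water. Values are SD of ≥3 independent measurements.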
# [6] = Solubility of the compound in 0.1 % DMSO/PBS solution assessed as radius of the aggregate particle at 4 uM measured over 10 mins by dynamic light scattering method; assay type: physicochemical; conditions: buffer; procedure, shortened: as §1
# [7] = Solubility of the compound in 0.1 % DMSO/PBS solution at 4 uM after 2 hrs by HPLC analysis in presence of 50 mM 2-hydroxypropyl-beta-cyclodextrin; assay type: physicochemical; conditions: buffer
# Procedure, shortened: (§3)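 The 4 mM DMSO stock was diluted 1000× into PBS containing 35 mM dextrose, 5 mM γCD, 50 mM HpβCD or 6 mg/mL hypromellose. Samples were sonicated 20 min at 25 °C, equilibrated 2 h at room temperature and centrifuged. The soluble fraction was measured by HPLC peak area at 310 nm against a standard curve. Values are SD of ≥3 independent measurements.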
# Plasma [8] = test: Drug uptake in C57Bl/6 mouse plasma at 120 nmol, ip in 20 % DMSO/PBS vehicle measured after 24 hrs; assay type: ADME, organism-based; conditions: in vivo
# Procedure, shortened: (§4)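 C57bl/6 mice, 8–12 weeks old, received an IP injection of 200 μL PBS containing 120 nmol compound in the stated vehicle. Under isoflurane, blood was drawn retro-orbitally at three time points. Plasma from four mice was pooled (5 μL each), precipitated with methanol, spiked with Boc-Py-OMe as internal control, and quantified by HPLC at 310 nm against a standard curve.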
# [9] = Plasma concentration of compound in C57Bl/6 mouse at 120 nmol, ip in 1 % DMSO/80 mM HPbeta-CD/PBS vehicle measured after 1.5 hrs; assay type: ADME, organism-based; procedure, shortened: as §4
# [10] = Plasma concentration of compound in C57Bl/6 mouse at 120 nmol, ip in 20 % DMSO/PBS vehicle measured after 1.5 hrs; assay type: ADME, organism-based; procedure, shortened: as §4
# [11] = Solubility of the compound in 0.1 % DMSO/PBS solution at 4 uM after 2 hrs by HPLC analysis in presence of 5 mM gamma-cyclodextrin; assay type: physicochemical; conditions: buffer; procedure, shortened: as §3
# [12] = Solubility of the compound in 0.1 % DMSO/PBS solution at 4 uM after 2 hrs by HPLC analysis in presence of 35 mM dextrose; assay type: physicochemical; conditions: buffer; procedure, shortened: as §3
# [13] = Solubility of the compound in 0.1 % DMSO/PBS solution at 4 uM after 2 hrs by HPLC analysis in presence of 6 mg/ml hypromellose; assay type: physicochemical; conditions: buffer; procedure, shortened: as §3
# Plasma [14] = test: Drug uptake in C57Bl/6 mouse plasma at 120 nmol, ip in 1 % DMSO/80 mM HPbeta-CD/PBS vehicle measured after 24 hrs; assay type: ADME, organism-based; conditions: in vivo; procedure, shortened: as §4
Compound,solubility [5],Activity [6] [nm],other results
CN(CCCNC(=O)c1cc(NC(=O)c2cc(NC(=O)c3cc(NC(=O)c4nc(NC(=O)C[C@H](CNC(=O)c5cc(NC(=O)c6cc(NC(=O)c7cc(NC(=O)c8nccn8C)cn7C)cn6C)cn5C)NC(=O)c5ccccc5)cn4C)cn3C)cn2C)cn1C)CCCNC(=S)Nc1ccc(-c2c3ccc(=O)cc-3oc3cc(O)ccc23)c(C(=O)O)c1,–,–,Activity [1]: 147 nm
CN(CCCNC(=O)c1cc(NC(=O)c2cc(NC(=O)c3cc(NC(=O)c4cc(NC(=O)[C@H](N)CCNC(=O)c5cc(NC(=O)c6cc(NC(=O)c7nc(NC(=O)c8nccn8C)cn7C)cn6C)cn5C)cn4C)cn3C)cn2C)cn1C)CCCNC(=S)Nc1ccc(-c2c3ccc(=O)cc-3oc3cc(O)ccc23)c(C(=O)O)c1,–,–,Drug uptake (A549 [2]): Active; solubility [3]: Insoluble; Drug uptake (A549 [4]): Not Active
CN(CCCNC(=O)c1cccc(C(=O)O)c1)CCCNC(=O)c1cc(NC(=O)c2cc(NC(=O)c3cc(NC(=O)c4nc(NC(=O)C[C@H](CNC(=O)c5cc(NC(=O)c6cc(NC(=O)c7cc(NC(=O)c8nccn8C)cn7C)cn6C)cn5C)NC(=O)c5ccccc5)cn4C)cn3C)cn2C)cn1C,Insoluble,127,Activity [1]: 87 nm
CN(CCCNC(=O)c1cccc(C(=O)O)c1)CCCNC(=O)c1cc(NC(=O)c2cc(NC(=O)c3cc(NC(=O)c4cc(NC(=O)[C@H](N)CCNC(=O)c5cc(NC(=O)c6cc(NC(=O)c7nc(NC(=O)c8nccn8C)cn7C)cn6C)cn5C)cn4C)cn3C)cn2C)cn1C,Insoluble,124,solubility [7]: soluble; Drug uptake (Plasma [8]): Not Active; concentration at 1.5 h [9]: 13 µM; concentration at 1.5 h [10]: 13 µM; solubility [11]: soluble; solubility [12]: Insoluble; solubility [13]: soluble; Drug uptake (Plasma [14]): Not Active
Cn1cc2cc1C(=O)NCCCC(=O)Nc1cn(C)c(n1)C(=O)Nc1cn(C)c(n1)C(=O)Nc1cc(n(C)c1)C(=O)Nc1cc(n(C)c1)C(=O)NC[C@H](N)CC(=O)Nc1cc(n(C)c1)C(=O)Nc1cc(n(C)c1)C(=O)Nc1cc(n(C)c1)C(=O)N2,Insoluble,197,solubility [11]: soluble; solubility [12]: Insoluble; solubility [13]: soluble
CC(=O)N[C@@H](CNC(=O)c1cc(NC(=O)c2cc(NC(=O)c3cc(NC(=O)c4nccn4C)cn3C)cn2C)cn1C)CC(=O)Nc1cn(C)c(C(=O)Nc2cc(C(=O)Nc3cc(C(=O)Nc4cc(C(=O)NCCCN(C)CCCNC(=O)c5cccc(C(=O)O)c5)n(C)c4)n(C)c3)n(C)c2)n1,Insoluble,74,–
CN(CCCNC(=O)c1cccc(C(=O)O)c1)CCCNC(=O)c1cc(NC(=O)c2cc(NC(=O)c3cc(NC(=O)c4cc(NC(=O)C[C@@H](N)CNC(=O)c5cc(NC(=O)c6cc(NC(=O)c7nc(NC(=O)c8nccn8C)cn7C)cn6C)cn5C)cn4C)cn3C)cn2C)cn1C,Insoluble,108,solubility [7]: soluble
Cn1cc2cc1C(=O)NC[C@H](N)CC(=O)Nc1cc(n(C)c1)C(=O)Nc1cc(n(C)c1)C(=O)Nc1cc(n(C)c1)C(=O)Nc1cc(n(C)c1)C(=O)NC[C@H](N)CC(=O)Nc1cn(C)c(n1)C(=O)Nc1cn(C)c(n1)C(=O)Nc1cc(n(C)c1)C(=O)N2,Insoluble,347,–
CC(=O)N[C@@H](CNC(=O)c1cc(NC(=O)c2cc(NC(=O)c3nc(NC(=O)c4nccn4C)cn3C)cn2C)cn1C)CC(=O)Nc1cc(C(=O)Nc2cc(C(=O)Nc3cc(C(=O)Nc4cc(C(=O)NCCCN(C)CCCNC(=O)c5cccc(C(=O)O)c5)n(C)c4)n(C)c3)n(C)c2)n(C)c1,Insoluble,100,solubility [7]: soluble
CN(CCCNC(=O)c1cccc(C(=O)O)c1)CCCNC(=O)c1cc(NC(=O)c2cc(NC(=O)c3cc(NC(=O)c4cc(NC(=O)C[C@H](CNC(=O)c5cc(NC(=O)c6cc(NC(=O)c7nc(NC(=O)c8nccn8C)cn7C)cn6C)cn5C)NC(=O)c5ccccc5)cn4C)cn3C)cn2C)cn1C,Insoluble,176,Activity [1]: 123 nm; solubility [7]: soluble
CN(CCCNC(=O)c1cc(NC(=O)c2cc(NC(=O)c3cc(NC(=O)c4nc(NC(=O)C[C@@H](N)CNC(=O)c5cc(NC(=O)c6cc(NC(=O)c7cc(NC(=O)c8nccn8C)cn7C)cn6C)cn5C)cn4C)cn3C)cn2C)cn1C)CCCNC(=S)Nc1ccc(-c2c3ccc(=O)cc-3oc3cc(O)ccc23)c(C(=O)O)c1,–,–,Activity [1]: 294 nm
CN(CCCNC(=O)c1cccc(C(=O)O)c1)CCCNC(=O)c1cc(NC(=O)c2cc(NC(=O)c3cc(NC(=O)c4nc(NC(=O)C[C@@H](N)CNC(=O)c5cc(NC(=O)c6cc(NC(=O)c7cc(NC(=O)c8nccn8C)cn7C)cn6C)cn5C)cn4C)cn3C)cn2C)cn1C,Insoluble,104,–
CC(=O)N[C@H]1CNC(=O)c2cc(cn2C)NC(=O)c2cc(cn2C)NC(=O)c2nc(cn2C)NC(=O)c2nc(cn2C)NC(=O)C[C@@H](NC(C)=O)CNC(=O)c2cc(cn2C)NC(=O)c2cc(cn2C)NC(=O)c2cc(cn2C)NC(=O)c2cc(cn2C)NC(=O)C1,Insoluble,182,–
CN(CCCNC(=O)c1cccc(C(=O)O)c1)CCCNC(=O)c1cc(NC(=O)c2cc(NC(=O)c3cc(NC(=O)c4nc(NC(=O)[C@H](N)CCNC(=O)c5cc(NC(=O)c6cc(NC(=O)c7cc(NC(=O)c8nccn8C)cn7C)cn6C)cn5C)cn4C)cn3C)cn2C)cn1C,Insoluble,182,–
